Assay results from the EternaBench riboswitch data.

Tested on: MS2 coat protein
Assay: apparent Kd, MS2 coat protein; higher = weaker binding; RNA-MaP array; FMN 200 µM where present
Summary of the method: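 In 100 mM Tris-HCl pH 7.5, 80 mM KCl, 4 mM MgCl2, BSA, DTT, yeast tRNA and Tween-20, SNAP-549-labelled MS2 coat protein was titrated from 0.7 or 1.5 nM, doubling to 3 µM, over designs transcribed by stalled E. coli RNA polymerase on Illumina sequencing-chip clusters. This was done first without ligand, then with ligand held constant. After green signal was normalised to red-channel RNA signal and control-cluster median Fmax, the apparent Kd was taken as the median of filtered per-cluster binding-curve fits.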

[1] = designed as: OFF switch for flavin mononucleotide, no ligand
[2] = ligand present: flavin mononucleotide, designed as: OFF switch for flavin mononucleotide
[3] = designed as: ON switch for flavin mononucleotide, no ligand
[4] = ligand present: flavin mononucleotide, designed as: ON switch for flavin mononucleotide

Row | Sequence | apparent Kd [1] [nM] | apparent Kd [2] [nM] | apparent Kd [3] [nM] | apparent Kd [4] [nM]
1 | CAGUACUGAGGAUAUACAUGAGGAUCACCCAUGUGUUGCAGCUAGGAAACUAGCAAAAGUAGAAGGCAGUACUG | 10.7 | 21 |  | 
2 | CAUUAAUUCAUUAUAGUUAUUAUACAGGAUAUGUUACAUGAGGAUCACCCAUGUAUUCAUGGUAAACAGAAGGGUAAUUCUAGU | 20.1 | 19.7 |  | 
3 | AGCUGUGGCAGAGGAUAUACUACCAUAAUCCAUUGCAAAUAGCGAUGGACAUGAGGAUCACCCAUGUAGAAGGCUGUCUCAGCA | 68.2 | 275 |  | 
4 | UAUUAAUACAUAUACAUGAGGAUCACCCAUGUCAAAAGACAUGAGGAUAUGGAUCCUAAUUGGAUCCAGAAGGCAUGAAUAAUU |  |  | 347 | 17.6
5 | GGAAUAUUUACAGGAUAUCAUUUGUAAAUUCGAUGAGAAGGGUAGAUGUCUUACACGACUUGUUACAUGAGGAUCACCCAUGUU |  |  | 43.3 | 33.3
6 | UAUAUGUCAGGAUAUUAAUUAAGAUGGAAUUUAGUCUUAGUUGAGAAGGGACAUGAGGAUCACCCAUGUUCCUC | 19.7 | 159 |  | 
7 | GGUCCUUCUGUUAGGAUAUGCUUUGGGCUUCCGCAGUAGAAGGAACAUGAGGAUCACCCAUGUCCGAUGCCGUA | 65.3 | 84.4 |  | 
8 | UUUAUAUAGUAAGGAUAUGUAUUAUUUUUUACAACAGAAGGUACUGACAUGAGGAUCACCCAUGUUUUAGUGUGGGCAUGUAGU | 296 | 364 |  | 
9 | AUCAGCUCGUGAGGAUAUACGUCACUGCUUCGGCAGUGUGGUAAGAUCACAUGAGGAUCACCCAUGUAGAAGGCACGAGCUGAU | 21.4 | 471 |  | 
10 | GGAUGAGAAACUCAUCCAAUUCGAACAUGAGGAUCACCCAUGUAGGAUAUGCUACUCAAAGAGUAGCAGAAGGACAUGUGCCUU | 25 | 189 |  | 
11 | AAAUGAUAGUCAGGAUAUAAGUUGGAGCCUCGGUCGCACAUGAGGAUCACCCAUGUGUCUUGGAUUUAGAAGGGACAGAUGGGC |  |  | 682 | 648
12 | AUAGUUUUCAUAGGAUAUUGAAUUAUAUUUAAUCAAGAAGGAUGAAUACAUGAGGAUCACCCAUGUUAACAUGGAUUAAGUAGU | 20.9 | 44.3 |  | 
13 | CGUGACGACAUAGGAUAUUGAUACAUGAGGAUCACCCAUGUCACCCAUUUAUCUCAAAUUGUUGACAAGAAGGAUGUGGUCACG |  |  | 16.7 | 10.8
14 | CUGCGGGCCAUAGGAUAUGCGCAGAAUUAGCAAGCAGAAGGGUGGAUCGUACAAUAAUAACUACAUGAGGAUCACCCAUGUGCU |  |  | 235 | 56.1
15 | ACAUUUAUAUCAGGAUAUACAAUACAAUGAUUAGUAGAAGGGAUUAUUACAUGAGGAUCACCCAUGUCAUGUGUCAUAAUAACC | 27.6 | 24.1 |  | 
16 | GUAGCAUACCGAGGAUAUUCAUAUAGGAAACAAACAUGAGGAUCACCCAUGUGGCGAAAGCCUUGGGAGAAGGCGGAAUGCUAC |  |  | 115 | 21.1
17 | GUUUCGGGAGGAUAUGCGUGGAUUAUUCUCGUAUGUUGUUUACAUGAGGAUCACCCAUGUAGAAGGUCUGGAGC | 193 | 300 |  | 
18 | AAGUCGAGCGUGAGGAUAUCGACCGGACGACCCAUCGAGAAGGCACAUGAGGAUCACCCAUGUGAUUCAGCUCA | 16.9 | 25.9 |  | 
19 | UCCACUGCUGAGAAGGGAUACGUCUGGUUCGCAUCAGGAUAUCGAUACAGUGCAGCAUGAGGACAUGAGGAUCACCCAUGUGUG |  |  | 103 | 53.6
20 | GAACCUCUUGUGAGGAUAUGCUGUUGAACGAGCUUGCAGAAGGCACAUGAGGAUCACCCAUGUCUCUUCUGGGU | 20.4 | 28.2 |  | 
21 | AGUUAGAUAGCGAUAUGAUCGAGAGAUCAUGUCGCUAAAUUUAGAAGGACAUGAGGAUCACCCAUGUAGGAUAUGGGUAUAGAA |  |  | 367 | 128
22 | GGGUCCAACACAGGAUAUGCUGGACUUUGUCCAGCAGAAGGGUGAAGAACAUGAGGAUCACCCAUGUGGAUCCAUAUAUUUAAU |  |  | 236 | 17.9
23 | AUGCUUCACACAGGAUAUACAUGAGGAUCACCCAUGUGUCCUACGUAGCUGACACGAGCUACGCGGUAGAAGGGUGUGAAGCAU | 18.6 | 93.7 |  | 
24 | AAGUGUGGAUGAGGAUAUCAGCUGUAACUGACGUCGACAUGAGGAUCACCCAUGUUGCUAUAGGGUGAGAAGGCAUUUGCGCAA |  |  | 585 | 75.1
25 | CGUGACUCAGGAUAUCUAUAGUGUCACAUGAGGAUCACCCAUGUCCAGCGAAAGCUGGAGGGAGAAGGGAGUCACG | 96.7 | 39.9 |  | 
26 | GACACUAGUGUUAGGAUAUGUGUGAGGGACCGCAAACAGAAGGAACAUGAGGAUCACCCAUGUGAUGGUUCUGA | 21.5 | 20.4 |  | 
27 | CCCGUGUUAGGAUAUACGGCACACCCACCAGCGGGUGUAUAGUAGAAGGAACAUGAGGAUCACCCAUGUAUAAC | 34.9 | 51.4 |  | 

Row | Sequence | apparent Kd [1] [nM] | apparent Kd [2] [nM] | apparent Kd [3] [nM] | apparent Kd [4] [nM]
28 | GUGGACGUCGUAGGAUAUGUAGGAUAUUCCUACAUGAGGAUCACCCAUGUUUACAUGGAAGAAGGACAGAAGGACGAUGUCCAG |  |  | 992 | 16.2
29 | UGCGUUUGAGGAUAUACGUAGAAUUAGAUUCAUGUAAAACUACAUGAGGAUCACCCAUGUAGAAGGCAAGCGCU | 17.7 | 79.4 |  | 
30 | GACCCUAAUGAGAAGGUGUGUAUAAAUUAUAUACAAGGAUAUCGGUCGAGCGUGUUGACAUGAGGAUCACCCAUGUUGAGGGUU |  |  | 26.8 | 10.4
31 | GCAGCGACUGCAGGAUAUCAGCACGUGUAGUGCUGAGAAGGGCACAUGAGGAUCACCCAUGUGAUCAAUUAAUAGUCAUGCUGC | 7.23 | 15.9 |  | 
32 | UCGACCAGCGCAACUCGAACAUGAGGAUCACCCAUGUACUCCAGAAGGCCGCCCAAGUACGGAGUGGAGGAUAUGGAGGUUCUC |  |  | 56.9 | 86.1
33 | UUGGAGUUCGUAGGAUAUGUAGGAUAUUCCUACAUGAGGAUCACCCAUGUAUGCAUGGAAGAAGGACAGAAGGACGAGCUCCAU |  |  | 184 | 13
34 | AGAGUUUCGUUGUGACCCAUUCACAUGAGGAUCACCCAUGUAGAGGAUAUAGGUCACCACGGUACCUAGAAGGCUACAGGUGUG | 13.4 | 15.5 |  | 
35 | CGCGAAAACAUAGGAUAUUGUUACAUGAGGAUCACCCAUGUCAACCAUUUAUCUCAAAUUGUUGACAAGAAGGAUGAGGUCGCG |  |  | 113 | 28.4
36 | UAUCGGAGCAGAGGAUAUUACAUGAGGAUCACCCAUGUAUGAACCAAUAGCUGGAAACAGCAAUGUAAGAAGGCUGCUCCGACA | 11.9 | 163 |  | 
37 | GCAGGAAAACUUGGUACAUGAGGAUCACCCAUGUAAAGCGGCAGAAGGGCGAUGUUAUGUAUAACGCAGGAUAUGCAGCGGAAU |  |  | 46.4 | 18.1
38 | GUCAGCUCGUGAGGAUAUCCAACACUGCUUCGGCAGUGUAUUAAGAUCACAUGAGGAUCACCCAUGUAGAAGGCACGAGCUGAU | 6.48 | 7.55 |  | 
39 | UGAAAUCAUGUAGGAUAUGCAUGGCGAAGCUACGCAGAAGGACAUGAGGAUCACCCAUGUGCUAGCUACCGGAUACGGUGGCAA | 99.1 | 230 |  | 
40 | GGAACGAUCAUCAUUGAACAUGAGGAUCACCCAUGUACGAUGUAGGAUAUAUACCCGGUCAAGGUAUAGAAGGACAGGGUACAG | 18.6 | 55.4 |  | 
41 | UGCAAAAUUGCAACAUGAGGAUCACCCAUGUCUGGGUUGGCCAAGGAUAUGCUUCUAAUCCUAGUGCAGAAGGUGGAAACUCAU |  |  | 201 | 530
42 | AUCUUUAAGAUAGGAUAUAGUAUGAUGGUUUAAUUAGAAGGAUCUCACAUGAGGAUCACCCAUGUAAUAGGAUUACCCAUGUAU | 46.1 | 31.7 |  | 
43 | AGAUAACACCAGAAGGACAUGAGGAUCACCCAUGUAGGAUAUGGGCAUCACUCGAGAAAGAAACGACCGAAAGGACACGCGGUC |  |  | 155 | 13
44 | UGUGAGUUGAUCUUAGAUCGGAGUACAUGAGGAUCACCCAUGUAGGAUAUUCAAAGACGCAGAUAGAAGAAGGACAUAGGUUUC | 15.1 | 13.8 |  | 
45 | UUUUUUGUAGUGAGGAUAUCGUUGAGGAUGUGGAUCGAGAAGGCACAUGAGGAUCACCCAUGUUAGAUGUGGUU | 262 | 295 |  | 
46 | UCUUAUUGCAAGGAUAUGCUUUUUAUUUCUUUUGCAGAAGGUGCAACAUGAGGAUCACCCAUGUUUCCGGGCAU | 16 | 28 |  | 
47 | GGAGACCUCACAGGAUAUGCUGGACUUUGUCCAGCAGAAGGGUGAAAACAUGAGGAUCACCCAUGUAUGGUCUCCAAAUUUAAA |  |  | 200 | 13.2
48 | ACGGCAAUCACAGGAUAUGGUUACAUGAGGAUCACCCAUGUCUAGGGUCUAAUUAGGUAUAACUACCAGAAGGGUGAAGGCCUA | 97.1 | 80.1 |  | 
49 | UAAGAUUAUGUAGGAUAUGGUUAUCUAUGUCUAGUUACUAGACAUAGAUAACCAGAAGGACAUGAGGAUCACCCAUGUUGAACG | 7.73 | 16.9 |  | 
50 | GGGUACAUCGUAGGAUAUCAUGUAAAUACAUGAGGAUCACCCAUGUCGAUGGAGACAUCGGAGAUUGAGAAGGCCGAUGUACCG |  |  | 206 | 17.9
51 | AAAUCUUACGAAGGAUAUACAAACAUGAGGAUCACCCAUGUGUGUUUCGUGUUACUGAAAUUCGGGUAGAAGGUCGUAGACAUA | 27.7 | 19.2 |  | 
52 | CACGGUGAUGUAGGAUAUACGCUGGAAUACAGCGUAGAAGGACAUGAGGAUCACCCAUGUAAAGUGUCUCCGAAUAACACCGUG | 33.8 | 63.3 |  | 
53 | UCAUACAUGACAUGACAUGACAUGAGGAUCACCCAUGUUUACAAGGAUAUGUUGAUGAAACAUCAACAGAAGGUGUAUUGGACU | 51.8 | 172 |  | 
54 | ACGUGACGGUGCGCGAGCGGACGGAGAAGGCAGACAUGAGGAUCACCCAUGUGAGCCUGCUAUUCUGAGGAUAUCCGUCCACAC | 30.4 | 167 |  | 
